In the library only some 1.3% were active in any assay of this set; here they are far more common.
CRFR2-BP antag – antagonists of CRF-BP/CRF-R2 complex, primary screen, cell-based, HEK293, calcium dye fluorescence, uHTS | CRF-induced calcium fluorescence | inhibition, % at 11.8 µM | 0.59% of 350,000 active;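 active = inhibition of the ligand-induced calcium signal above about 50% at the single tested concentration, limit read from the data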
DDE Tn7 FP inh – inhibitors of Tn7 peptide binding to fibrin DD(E), primary screen, biochemical, fluorescence polarization, human fibrin, Tn7 probe; FP displacement of FITC-Tn7 peptide from fibrin DD(E); 0% = median of compound wells per plate; inhibition, % at 8.3 µM; 0.13% of 370,000 active; AID 720508, 2013;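 active = inhibition above the mean of compounds falling within the control limits plus 3 SD of them, cut at about 14% in these data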;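 also: 0% = plate median of compound wells and 100% = 10 µM Aha-Tn7 peptide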
Target sequence (P02675 whole entry, looked up): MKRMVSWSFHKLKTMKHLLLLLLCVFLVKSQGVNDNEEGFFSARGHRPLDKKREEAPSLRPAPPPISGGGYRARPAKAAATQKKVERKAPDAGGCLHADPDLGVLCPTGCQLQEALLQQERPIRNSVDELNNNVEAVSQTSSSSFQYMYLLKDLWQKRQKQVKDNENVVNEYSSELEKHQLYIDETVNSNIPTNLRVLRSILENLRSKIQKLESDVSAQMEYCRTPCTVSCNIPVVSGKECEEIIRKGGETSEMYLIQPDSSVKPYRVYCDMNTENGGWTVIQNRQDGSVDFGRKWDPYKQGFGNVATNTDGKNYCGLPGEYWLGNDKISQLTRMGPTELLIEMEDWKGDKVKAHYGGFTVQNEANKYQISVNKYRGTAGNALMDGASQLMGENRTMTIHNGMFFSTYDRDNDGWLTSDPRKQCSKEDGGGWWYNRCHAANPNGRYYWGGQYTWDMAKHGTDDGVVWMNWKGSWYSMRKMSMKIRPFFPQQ
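Test system: human clot-derived fibrin DD(E) complex / Quantity: 2 µM final DD(E) protein / Incubation: 10 min plus 3 h, room temperature / Measured by: fluorescence polarization / Benchmarks: high control of 10 µM Aha-Tn7 peptide / Replicates: singlicate testing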
DDE Tn6 FP inh – inhibitors of Tn6 peptide binding to fibrin DD(E), primary screen, biochemical, fluorescence polarization, human fibrin, Tn6 probe; Fibrinogen beta chain (Homo sapiens), P02675; Fibrin DD(E) TRITC-Tn6 fluorescence polarization displacement; inhibition, % at 8.3 µM; 0.21% of 370,000 active; AID 720509, 2013;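 active = inhibition above a per-campaign cutoff: mean of compounds within control limits plus 3 SD, cut at about 15% in these data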;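 also: 0% = median of all compound wells on the plate and 100% = blocking peptide control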
CRFBP-R2 agonist – agonists of CRF-BP/CRF-R2 complex, primary screen, cell-based, HEK293, calcium dye fluorescence, uHTS; CRF-binding protein / CRF receptor 2 complex (human); calcium dye fluorescence (FLIPR); percent of saturating CRF peptide response; activation, % at 13.2 µM; 0.46% of 350,000 active;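 active = activation of at least 50%, plus an integration ratio under a set limit after plate pattern correction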;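 also: plate controls were neutral control wells without compound for no effect and CRF at EC100 for full effect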
Numbers without * were called inactive; . = not tested or not shown; + = active, no number.

SMILES | CRFR2-BP antag | DDE Tn7 FP inh | DDE Tn6 FP inh | CRFBP-R2 agonist
COc1cccc2c1C(=O)c1c(O)c3c(c(O)c1C2=O)C[C@](O)(C(C)=O)C[C@H]3O[C@@H]1C[C@@H](N)[C@@H](O)[C@@H](C)O1 | -66.0 | 24.7* | + | 64.4*
CC(C)(C)OC(=O)N[C@@H](Cc1ccccc1)C(=O)N1CCC(C(=O)NCC(=O)O)CC1 | -10.4 | 11.0 | -4.5 | 1.3
O=C(OC12CCCN(C1)/C(=C/c1cccnc1)C2)c1ccco1 (stereo not given) | . | 0.8 | -8.8 | .
O=C(Nc1nnc(-c2ccccc2)o1)c1nc2ccccc2s1 | -65.1 | 2.7 | -7.9 | 139.6*
O=C(O)c1cc(C(=O)O)cc(-c2ccc(/C=c3/sc4nc5ccccc5n4c3=O)o2)c1 | -61.8 | . | . | 26.2
CC1(c2ccc([N+](=O)[O-])cc2)NC(=O)N(CC(=O)c2ccc3c(c2)OCO3)C1=O (stereo not given) | -16.3 | -5.2 | -2.0 | 60.3*
N#Cc1cc(C(=O)c2ccccc2O)cn(-c2nccs2)c1=O | -224.2 | -12.7 | -5.4 | 238.8*
CC(C)CNC(=O)OCc1cn(Cc2ccc(C(F)(F)F)cc2)nn1 | . | 1.3 | 6.1 | .
O=C(NCc1ccccn1)C1CCN(S(=O)(=O)c2cnc[nH]2)CC1 | 62.6* | 4.1 | -0.5 | 0.3
O=C(COC(=O)[C@H](Cc1ccccc1)NC(=O)c1ccco1)NC(c1ccccc1)c1ccccc1 | -15.6 | 5.6 | 5.6 | 8.2
Cc1c(C(=O)NN)nn(-c2ccc(Cl)cc2)c(=O)c1C#N | 82.0* | 11.3 | 0.7 | 0.8
COC[C@@H]1CCCN1c1ccc2c(c1)O[C@H]1CCN(C1)S2(=O)=O | . | -12.9 | 6.9 | .
CCCN1CCCCC(NC(=O)c2ccc(C)cc2C)C1=O (stereo not given) | . | 2.5 | -2.3 | .
O=C(Nc1ccccc1)c1sccc1Oc1ccc([N+](=O)[O-])cc1F | 64.3* | -11.3 | -2.8 | -1.4
COc1cccc(C2C(C(=O)c3ccc(C)o3)=C(O)C(=O)N2CCN2CCOCC2)c1OC (stereo not given) | 123.6* | -9.5 | -2.8 | -1.4
O=C(c1ccco1)N1N=C(C2CCCCC2)CC1(O)C(F)(F)F (stereo not given) | -10.4 | 4.2 | -6.9 | -0.6
CCc1nc2ccc(C(=O)NCCc3ccc(OC)c(OC)c3)cc2nc1CC | -4.2 | 0.1 | 0.8 | -4.8
CC1(O)CC(c2ccc(Cl)cc2)=NN1C(=O)c1ccc([N+](=O)[O-])cc1 (stereo not given) | 99.5* | -1.5 | -6.3 | 73.5*
CC(C)(C)c1ccc(C2=CC(c3ccccc3F)n3ncnc3N2)cc1 (stereo not given) | -4.3 | -0.7 | 3.2 | 16.3
O=C1NC(=Nc2ccccc2Cl)S/C1=C\c1cccc([N+](=O)[O-])c1O | 53.0* | 0.7 | -4.4 | -1.4
CN(C)c1ccc(/C=C2\SC(N3CCCCC3)=NC2=O)cc1 | -59.2 | -1.1 | -6.4 | 51.0*
Cc1ccc(O)c(Nc2ncnc3ccc([N+](=O)[O-])cc23)c1 | -7.3 | 2.8 | 0.5 | -4.2
N#C/C(=C(/O)COC(=O)COc1cccc(Br)c1)c1nc2ccccc2[nH]1 | 100.0* | -9.2 | -1.9 | 4.4
COc1ccc2c(c1)/C(=C/c1cc(OC)c(OC)c(OC)c1)C(=O)N2 | 106.1* | 0.6 | -6.7 | -2.6
COC(=O)C1=C(C(=O)c2ccccc2)C(c2ccc(O)c(OC)c2)n2nnnc2N1 (stereo not given) | 98.3* | 5.4 | -2.0 | 4.6
SMILES | CRFR2-BP antag | DDE Tn7 FP inh | DDE Tn6 FP inh | CRFBP-R2 agonist
Cc1ccccc1C(=O)Nc1cccc(NC(=S)NC(=O)c2cccs2)c1 | -31.6 | -5.2 | -2.4 | 6.9
CN(Cc1ccc([N+](=O)[O-])cc1)c1ccccc1 | 55.2* | 1.2 | 4.9 | -6.0
COC(=O)C1CCN(C(=O)COC(=O)c2cc([N+](=O)[O-])ccc2N2CCOCC2)CC1 | 104.9* | -0.8 | -2.8 | 0.1
COc1cccc2cc(-c3ccnc(N)n3)oc12 | -6.8 | 4.4 | 7.4 | -1.1
CCN(CC)c1ccc(C=C2SC(=S)NC2=O)cc1 | -164.3 | -25.6 | 1.5 | 167.8*
CC(=O)c1c(C)[nH]c(C(=O)CN2C(=O)NC(C)(c3ccc4c(c3)OCO4)C2=O)c1C (stereo not given) | -41.0 | -4.8 | -9.8 | 5.3
COc1ccccc1-n1c(SC)nc2c(sc(=S)n2-c2ccccc2)c1=O | 21.2 | 0.5 | -4.5 | 0.6
CCC(C)Nc1nc2c(C)cccn2c(=O)c1C=Nc1ccc(OC)cc1 (stereo not given) | -3.1 | 5.2 | 0.5 | 0.9
COc1ccccc1-n1c(=S)sc2c(=O)n(Cc3ccco3)c(SC)nc21 | 60.1* | 8.8 | -1.4 | 2.8
O=C(COc1cc(Cl)ccc1Cl)N1CCNC1=O | 50.6* | -5.0 | 0.8 | -0.7
Cc1ccc(C(=O)N/N=C\c2cc3c(cc2Br)OCO3)s1 | -34.1 | 2.4 | -8.6 | -4.3
COc1cc(/C=C2/SC(=S)N(Cc3ccccc3)C2=O)ccc1OCC(=O)O | 7.3 | -5.5 | 1.9 | 0.3
NS(=O)(=O)c1ccc(NC(=O)c2ccc(-c3ccccc3)cc2)cc1 | -19.1 | -6.7 | 1.9 | 1.9
Oc1ccc(C2C=C(c3ccc(F)cc3)Nc3ncnn32)cc1 (stereo not given) | -5.5 | -2.1 | -11.3 | 40.7
COC(=O)c1cc(-c2cc(Cl)ccc2OC)c(=O)n2c1CCC2 | . | -5.7 | -1.4 | .
Cc1ccc2oc(=O)c(/C=C(\O)c3cccs3)nc2c1 | -80.4 | -2.2 | 3.5 | 120.0*
O=C(c1cccs1)N1N=C(c2ccccc2)CC1c1ccccc1O (stereo not given) | 41.0 | -3.8 | -2.6 | 0.6
COc1cccc(C2CC(c3cccs3)=NN2C(=O)c2ccco2)c1O (stereo not given) | 67.2* | 0.2 | 5.6 | -1.1
Fc1ccc(Br)cc1C1C=C(c2cccnc2)Nc2ncnn21 (stereo not given) | -13.6 | . | . | 53.3*
O=C(NCc1ccc(Cl)cc1)C1C2C=CC3(CN(Cc4ccccc4)C(=O)C13)O2 (stereo not given) | . | -3.8 | 2.3 | .
O=c1oc2cc(O)ccc2cc1-c1nc2c(s1)CCc1ccccc1-2 | -232.1 | -2.8 | 0.0 | 278.6*
CC1(C)C2CC[C@]3(C)C(CC=C4[C@@H]5C[C@@](C)(CO)[C@@H]6C[C@@]5(CC[C@]43C)C(=O)O6)[C@@]2(C)CC[C@@H]1O (stereo not given in full) | -13.2 | . | . | -1.6
O=C(c1ccc2snnc2c1)N1CCN(c2ccccn2)CC1 | 78.9* | -4.3 | -0.8 | -0.2

Assay outcomes as filed in PubChem.
